Screening data: PubChem, Johns Hopkins Ion Channel Center
KCNQ1 act: human KCNQ1 channel potentiation or activation; P51787; AID 2648; B-score at 10 µM; hit rate 0.35% among 310,000; CHO-K1 KCNQ1, thallium flux FluxOR fluorescence; stronger effect = higher value;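 active = fluorescence ratio B-score, a plate-corrected score, at least three library SD, with initial intensity B-score within 5 SD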
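Test system: CHO-K1 cells stably expressing KCNQ1 / Medium: assay buffer / Also added: depolarizing K+/Tl+ stimulus, K2SO4 and Tl2SO4 each 12.5 mM in 5x stock / Incubation: 90 min dye loading and 20 min compound exposure, both at room temperature / Signal: thallium influx via FluxOR fluorescence, kinetic imaging / Evaluation: B score of baseline-normalized fluorescence ratio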
Kir21 inh: blocks the mouse Kir2.1 inward-rectifier potassium channel | B-score at 10 µM | hit rate 0.85% among 310,000 | P35561 | AID 1672 | HEK293-Kir2.1, FluxOR thallium flux fluorescence; stronger effect = lower value;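 active = fluorescence ratio B-score at or below minus 3 SD of library scores, with starting-brightness B-score within 2 SD, cut at about -4.2 in these data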;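 also: channel flux triggered by added potassium and thallium sulfate stimulus; B-score of peak minus minimum fluorescence over baseline after thallium stimulus; more negative B-score means stronger Kir2.1 block with less thallium influx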
KCNK9 block: inhibitors of human KCNK9 two-pore domain potassium channel. B-score at 10 µM. hit rate 1.2% among 310,000. HEK293 KCNK9, FluxOR thallium flux fluorescence; stronger effect = lower value. AID 488922;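 active = ratio B-score over 3 SD below the library mean, with starting fluorescence within 5 SD of its mean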;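 also: negative B-score means less thallium flux so channel inhibition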
KCNQ1 inh: blocks the human KCNQ1 potassium channel; CHO-K1 KCNQ1, FluxOR thallium flux fluorescence; stronger effect = higher value; hit rate 1.3% among 310,000; B-score at 10 µM;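 active = compounds whose thallium flux B-score, printed positive for inhibition, exceeds three library SD while starting fluorescence stays within three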;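 also: channel opened by potassium depolarization with thallium stimulus after 20 min compound exposure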
hERG protect: shields human hERG channel from block by proarrhythmic agents | Q12809 | CHO-hERG, FluxOR thallium flux, dofetilide IC70 present | activation (rescue from dofetilide block), less the hit threshold, % at 10 µM | hit rate 0.51% among 310,000 | AID 1511;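 active = activation above the mean of controls blocked by dofetilide plus 5 SD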;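 also: thallium influx through hERG after potassium depolarization seen as dye fluorescence rise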
KCNK3 inh: human KCNK3 channel inhibition, primary screen; B-score at 10 µM; CHO-KCNK3 thallium flux, FluxOR fluorescence; stronger effect = lower value; AID 602410; hit rate 0.84% among 340,000; O14649;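 active = B-score under library mean minus 4 SD, starting fluorescence ratio at most library mean plus 5 SD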;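 also: more negative B-score means stronger inhibition of thallium flux through KCNK3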
Of the large screens only hits and unclear results are named; the others gave an inactive call. Most compounds without a hit are left out; they make up all but 3.8% or so of the library.

CCOc1cc(/C=C(\C#N)C(=O)Nc2cccc(C(=O)O)c2)ccc1OCc1ccccc1Cl	KCNQ1 inh 6
Cc1nn(C)cc1/C=N/NC(=S)Nc1ccc(Cl)cc1Cl	none
Cc1cccc(N=Nc2c(C)c(C#N)c(O)[nH]c2=O)c1	none
CCCc1ccc(S(=O)(=O)N(C)S(=O)(=O)c2ccc(F)cc2)cc1	KCNK9 block -6.66
CC1CCCCC1NC(=O)c1ccc(S(=O)(=O)NCC2CCCO2)cc1 (configuration not stated)	none
CN1C(=O)/C(=C\c2ccccc2OCc2ccccc2)SC1=S	none
CC(C)Oc1ccc(C(=O)Nc2ccc(S(=O)(=O)N3CCN(C)CC3)cc2)cc1	KCNK9 block -7.34
Cn1c(-c2cccc(Br)c2)cnc1NCc1ccccc1O	Kir21 inh -6.2
COc1ccc(C)cc1Nc1n[n+](-c2ccccc2)c(-c2ccc(OC)c(OC)c2OC)s1	Kir21 inh -4.89, KCNQ1 inh 11
Cc1cc(C)c2ccc(N)nc2c1O	none
COc1ccc(C(=O)n2nc(C)cc2Nc2ccccc2)cc1	KCNK9 block -7.4
CCn1c(SCC(=O)OCC(=O)N2c3ccccc3NC(=O)C2(C)C)nnc1-c1ccco1	hERG protect 7.0
CCOC(=O)c1sc(NC(=O)Cc2ccc(C)cc2)nc1C	Kir21 inh -4.3
CC(=O)C1=C(C)OC(N)=C(C#N)C1c1cccc2ccccc12 (configuration not stated)	none
CCOC(=O)CSc1nc2c(sc3ccccc32)c(=O)n1CCCN1CCOCC1	hERG protect 4.9
Cc1ccc(-c2nnc(SCC(=O)Nc3ccccc3N3CCOCC3)o2)cc1	none
O=C1OC(c2ccccc2)(c2ccc(O)cc2)c2ccccc21 (configuration not stated)	none (no result: KCNQ1 act, Kir21 inh, KCNK9 block, KCNQ1 inh, hERG protect)
C#CCOc1ccccc1CNC1CCN(Cc2ccccc2)CC1	Kir21 inh -4.4
CC(C)COC(=O)NCCCOC(=O)Nc1ccccc1	none
CN1C(=O)C2C3c4ccccc4C(c4ccccc43)[C@@H]2C1=O (some centres not stated)	none
CCN1CCC(O)(/C=C/c2ccc(C(C)C)cc2)C(C(=O)/C=C/c2ccc(C(C)C)cc2)C1 (configuration not stated)	none (no result: KCNQ1 act, Kir21 inh, KCNK9 block, KCNQ1 inh, hERG protect)
CCc1ccc(Nc2cc(C)nc3ncnn23)cc1	none
O=C(Nc1cccc2ccccc12)N1CCN(c2ccc(F)cc2)CC1	none
O=C(O)C1CCCN1S(=O)(=O)c1ccc(F)cc1 (configuration not stated)	none
Cc1nn(-c2ccccc2)nc1C(=O)NNC(=O)c1cccc2ccccc12	KCNQ1 act 15
COC(=O)C1=C(C)N(C)C(=S)N(C)C1c1cccc(Br)c1 (configuration not stated)	Kir21 inh -5
Cn1c2c(c(=O)n(C)c1=O)C(C(F)(F)F)(C(F)(F)F)N=C(c1ccccc1Cl)N2	none
CC(C)OC(=O)Cc1nc2sc(-c3ccccc3)cc2c(=O)[nH]1	none
Cc1cc(-c2nnc(SCC(=O)Nc3ccccc3)n2C)no1	none
Cc1cc(C)c(Nc2ncccc2C(=O)O)c(C)c1	hERG protect 5.8
CC1N(C)c2cc(NC(=O)c3cccs3)c(P(=O)(Nc3ccc([N+](=O)[O-])cc3)N3CCOCC3)cc2C1(C)C (configuration not stated)	KCNK9 block -7.2
CCN(CC)S(=O)(=O)c1ccc(N2CCCCC2)c(NC(=O)/C=C/c2cc(OC)c(OC)c(OC)c2)c1	KCNK9 block -6.86
c1ccc2c(c1)OC(CCCN1CCCCC1)c1ccccc1S2 (configuration not stated)	Kir21 inh -5.8
Cc1sc(-c2ccccn2)nc1OC(=O)c1cccc(Cl)c1Cl	hERG protect 5.8
CSc1nc2ccccc2n1CC(=O)Nc1cc(C(F)(F)F)ccc1N1CCOCC1	KCNK9 block -7.8
CCN(CC)C(=S)SSC(=S)N(CC)CC	Kir21 inh -4.46
N#CC(c1ccc(Cl)cc1)c1ccc2c(C(F)(F)F)cc(C(F)(F)F)nc2n1 (configuration not stated)	KCNQ1 act 60
CC(C)c1onc(C(=O)NC2CCCC2)c1[N+](=O)[O-]	none
COc1cc(CNC2CCCCCCC2)cc(Br)c1OCC#N	Kir21 inh -4.8
Cc1ccccc1N(C(=O)c1snc(C(N)=O)c1N)C(C(=O)NC1CCCCC1)c1ccc(O)cc1 (configuration not stated)	KCNQ1 inh 6
CCOC(=O)Cc1csc(NC(=S)NC(=O)c2ccc(Cl)cc2)n1	KCNQ1 act 17, hERG protect 7.3
CCOC(=O)c1sc2ncnc(NCc3ccco3)c2c1C	KCNQ1 act 37, hERG protect 16
CC(c1ccccc1C(O)(c1ccccc1)c1ccccc1)N(C)C (configuration not stated)	KCNQ1 act 14, Kir21 inh -6.2
Cc1nnc(NC(=O)c2sc3nc(-c4cccs4)cc(C(F)(F)F)c3c2N)s1	KCNQ1 inh 6
Fc1ccc(CNCCC(Cc2ccccc2)c2ccco2)cc1 (configuration not stated)	Kir21 inh -15.1
COc1ccc(Cc2n[nH]c(=S)n2Cc2ccccc2)cc1Cl	Kir21 inh -5
Cc1ccc(C(OCC(O)CNC(CO)C(O)c2ccc([N+](=O)[O-])cc2)c2ccccc2)cc1 (configuration not stated)	Kir21 inh -5.16
O=C(NCCC(c1ccccc1)c1ccco1)c1cccs1 (configuration not stated)	none
CCC1=C(OC(=O)N(CC)CC)N2C(=O)OC(=NCCc3c[nH]c4ccccc34)[C@]2(Cc2ccccc2)[C@H]2C1=CC[C@H]1C(=O)N(CC)C(=O)[C@H]12	KCNK9 block -6.83
COc1cc(OC)cc(C(=O)N2CCCC(Nc3ccc(F)cc3)C2)c1 (configuration not stated)	none
COc1ccc(Cn2c(=S)[nH]c3ccccc32)cc1	hERG protect 7.2
Cc1sc(NC(=O)COc2ccccc2)c(C#N)c1-c1ccccc1	none
O=S(=O)(Nc1ccccc1)c1ccc(-c2cnc(C3CC3)o2)cc1	none
Cc1ccc(C2=NOC(=O)/C2=C\c2ccccc2)cc1	none
C=CCn1c(=S)[nH]c2nc3c(cc2c1=O)CCCC3	KCNQ1 act 9, hERG protect 5.9
COc1ccc(C(=O)Nn2c(SCC(=O)N3CCC(C)CC3)nc3ccccc3c2=O)cc1	none
CC(=O)COc1ccc2c(C)c(C)c(=O)oc2c1	none
CN(C)C(=O)CN1c2cccc3cccc(c23)S1(=O)=O	none
C=CCN1C(=O)C(Cc2ccc(C)cc2)S/C1=N/N=C/c1ccco1 (configuration not stated)	none
O=C(c1ccco1)N1CCCN(Cc2nc(-c3ccc4c(c3)OCO4)no2)CC1	none
c1ccc(-c2ccccc2OCCCN2CCCC2)cc1	Kir21 inh -4.21
COc1ccc(OC)c(CN2CCN(C(=O)c3cccc(S(=O)(=O)Nc4ccc(C)cc4)c3)CC2)c1	none
